# Columns and labels:
# Format in all cases: functional
# [1] = tested on: Candida albicans; assay: In vitro antifungal activity against Candida albicans
# How it was run: (§1)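 Broth microdilution MIC in Sabouraud's glucose broth; final inocula 1 × 10^5 cells/mL (yeast) or 1 × 10^5 conidia/mL (mold and dermatophyte).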
# [2] = tested on: Candida albicans; assay: Minimum effective concentration for inhibition of pseudomycelium formation in Candida albicans; settings: for minimal effective concentration: Candida albicans, read-out: MEC
# How it was run: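 C. albicans KE-2 (clinical isolate) at a final 1 × 10^6 yeast cells/mL in EMEM with 20% calf serum; compounds diluted by the same microtiter system as for MICs. After incubation, wells were Giemsa-stained (5% in phosphate buffer) and read by microscope. MEC is the lowest concentration preventing typical pseudomycelium formation.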
# [3] = tested on: Trichophyton benhamiae; assay: In vitro antifungal activity against Trichophyton asteroides; how it was run: as §1
# [4] = tested on: Aspergillus fumigatus; assay: In vitro antifungal activity against Aspergillus fumigatus; how it was run: as §1
# [5] = Candida albicans, read-out: MIC
# [6] = Trichophyton benhamiae, read-out: MIC
# [7] = Aspergillus fumigatus, read-out: MIC
Structure (SMILES),"MIC [1, 5] [µg/mL]","MIC [3, 6] [µg/mL]","MIC [4, 7] [µg/mL]",MIC [1] [µg/mL],MIC [3] [µg/mL],MIC [4] [µg/mL],minimal effective concentration [2] [µg/mL],MEC [2] [µg/mL]
OC(c1ccc(Cl)cc1)C(O)(Cn1cncn1)c1ccc(Cl)cc1Cl (stereo in doubt; 109),,,,100,12.5,>100,,20
COc1ccc(C(O)C(O)(Cn2cncn2)c2ccc(OC)cc2)cc1 (stereo not drawn),> 100,25,> 100,,,,> 20,
O=C(c1ccc(Cl)cc1)C(O)(Cn1ccnc1)c1ccc(Cl)cc1 (stereo not drawn),> 100,0.1,> 100,,,,20,
COc1ccc(C(=O)C(O)(Cn2cnnc2)c2ccc(OC)cc2)cc1 (stereo not drawn),> 100,50,> 100,,,,2.5,
Clc1ccc([C@@]2(Cn3cncn3)OCO[C@@H]2c2ccccc2)c(Cl)c1,> 100,0.2,12.5,,,,0.08,
CC(C)C(C)(O)C(O)(Cn1cncn1)c1ccccc1 (stereo not drawn),> 100,6.3,> 100,,,,10,
COc1ccc(C(=O)C(O)(Cn2cncn2)c2ccc(OC)cc2)cc1 (stereo not drawn),> 100,12.5,> 100,,,,> 20,
CC(O)(c1ccc(F)cc1)C(O)(Cn1cncn1)c1ccc(Cl)cc1 (stereo in doubt; 163),100,0.2,> 100,,,,,0.63
OC(c1ccc(F)cc1)C(O)(Cn1cncn1)c1ccc(F)cc1 (stereo not drawn),> 100,1.6,> 100,,,,10,
O=C(c1ccco1)C(O)(Cn1cncn1)c1ccco1 (stereo not drawn),> 100,100,> 100,,,,> 20,
CCC[C@H]1OC(=O)O[C@]1(Cn1cncn1)c1ccc(Cl)cc1,> 100,1.6,> 100,,,,0.31,
CC(C)CC(O)(Cn1cncn1)C(=O)c1ccc(Cl)cc1 (stereo not drawn),> 100,0.8,> 100,,,,0.31,
CC(C)(O)C(O)(Cn1cncn1)c1ccccc1 (stereo not drawn),> 100,6.3,> 100,,,,> 20,
CC(O)(c1ccccc1)C(O)(Cn1cncn1)c1ccc(Cl)cc1Cl (stereo in doubt; 167),,,,50,0.1,25,,0.08
O=C(c1ccccc1)C(O)(Cn1cnnc1)c1ccccc1 (stereo not drawn),> 100,> 100,> 100,,,,> 20,
CC(C)C(O)(Cn1cncn1)C(=O)c1ccc(Cl)cc1 (stereo not drawn),> 100,0.2,100,,,,0.63,
CCCC[C@H]1OC(=O)O[C@]1(Cn1cncn1)c1ccc(Cl)cc1Cl,> 100,0.2,> 100,,,,0.63,

# Second part, led by results:
"MIC [1, 5] [µg/mL]","MIC [3, 6] [µg/mL]","MIC [4, 7] [µg/mL]",MIC [1] [µg/mL],MIC [3] [µg/mL],MIC [4] [µg/mL],Structure (SMILES),minimal effective concentration [2] [µg/mL],MEC [2] [µg/mL]
> 100,3.1,> 100,,,,OC(c1cccc(Cl)c1)C(O)(Cn1cncn1)c1cccc(Cl)c1 (stereo not drawn),> 20,
100,0.8,> 100,,,,O=C(c1ccc(F)cc1)C(O)(Cn1cncn1)c1ccc(Cl)cc1 (stereo not drawn),1.25,
> 100,0.4,> 100,,,,CC(C)[C@H]1OS(=O)O[C@]1(Cn1cncn1)c1ccc(Cl)cc1 (stereo partly drawn),0.16,
> 100,0.8,> 100,,,,O=C(c1cccs1)C(O)(Cn1ccnc1)c1ccc(Cl)cc1 (stereo not drawn),5,
100,1.6,> 100,,,,CCC[C@H]1OC(=O)O[C@]1(Cn1cncn1)c1ccc(Cl)cc1Cl,0.16,
> 100,3.1,> 100,,,,COc1ccccc1C(O)C(O)(Cn1cncn1)c1ccccc1OC (stereo not drawn),10,
50,,> 100,,12.5,,OC(c1ccc(Cl)cc1)C(O)(Cn1cncn1)c1ccc(Cl)cc1 (stereo in doubt; 89),,20
100,0.2,> 100,,,,CCCCCC(O)(Cn1cncn1)C(=O)c1ccc(Cl)cc1 (stereo not drawn),0.63,
100,0.1,> 100,,,,OC(c1ccc(Cl)cc1Cl)C(O)(Cn1cncn1)c1ccc(Cl)cc1 (stereo not drawn),0.31,
50,0.8,> 100,,,,O=C1O[C@H](c2ccc(Cl)cc2)[C@@](Cn2cncn2)(c2ccc(Cl)cc2)O1,1.25,

# Reference: ChEMBL document CHEMBL1123760, “Synthesis and oral antifungal activity of novel azolylpropanolones and related compounds” (1987)
